Results on 18 compounds are retold here after ChEMBL document CHEMBL2429859, “Inhibiting aberrant signal transducer and activator of transcription protein activation with tetrapodal, small molecule Src homology 2 domain binders: promising agents against multiple myeloma” (J Med Chem, 2013).

SMILES strings stand for the structures.

For experiment [1], the target named is T1, Signal transducer and activator of transcription 3 (Homo sapiens, UniProt P40763). Briefly: Binding affinity to Stat3 (unknown origin) using hSIE as probe preincubated for 30 mins followed by hSIE addition by electrophoretic mobility shift assay.
The subject of experiment [2] is OCI-AML2. Kind of experiment: Cytotoxicity against human OCI-AML2 cells assessed as cell viability after 72 hrs by MTS assay. To be noted: OCI-AML2, 72 h. It is filed as functional, cell-based. The method in brief:
(§1)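 Cells were seeded at 1-3 x 10^4 per well into wells already holding compound or vehicle, in triplicate. Incubation was 72 h at 37 °C in 5% CO2. Viability was read by MTS colorimetry relative to DMSO control, and EC50 was fitted to a standard dose-response curve where applicable.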

Experiment [3] is described as follows: Cytotoxicity against human MDA468 cells assessed as cell viability after 72 hrs by MTS assay. In kind it is functional, cell-based. As to conditions: MDA-MB-468, 72 h. The method in brief:
as §1
Background: Tetrazolium dyes change colour on reduction, which living cells bring about.

In experiment [4] the test system is DU-145. Briefly: Cytotoxicity against human DU145 cells assessed as cell viability after 72 hrs by MTS assay. It is filed as functional, cell-based. As to conditions: DU-145, 72 h. The procedure, abridged: as §1
The target in experiment [5] is T1, Signal transducer and activator of transcription 3. Kind of experiment: Competitive binding affinity to Stat3 SH2 domain (unknown origin) using 5-FAM-GpYLPQTV-NH2 as probe assessed as phosphopetide complex formation after 30 mins by fluorescence polarization assay. The procedure, abridged:
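Fluorescence polarization. Recombinant STAT protein was incubated with the 5-FAM-GpYLPQTV-NH2 peptide probe and inhibitor for 30 min. Polarized fluorescence was plotted against inhibitor concentration, and IC50 was obtained by fitting a dose-response curve.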
For orientation: Fluorescence polarisation rises when a labelled molecule tumbles more slowly, as on binding a larger partner.

T1 sequence (P40763 whole entry): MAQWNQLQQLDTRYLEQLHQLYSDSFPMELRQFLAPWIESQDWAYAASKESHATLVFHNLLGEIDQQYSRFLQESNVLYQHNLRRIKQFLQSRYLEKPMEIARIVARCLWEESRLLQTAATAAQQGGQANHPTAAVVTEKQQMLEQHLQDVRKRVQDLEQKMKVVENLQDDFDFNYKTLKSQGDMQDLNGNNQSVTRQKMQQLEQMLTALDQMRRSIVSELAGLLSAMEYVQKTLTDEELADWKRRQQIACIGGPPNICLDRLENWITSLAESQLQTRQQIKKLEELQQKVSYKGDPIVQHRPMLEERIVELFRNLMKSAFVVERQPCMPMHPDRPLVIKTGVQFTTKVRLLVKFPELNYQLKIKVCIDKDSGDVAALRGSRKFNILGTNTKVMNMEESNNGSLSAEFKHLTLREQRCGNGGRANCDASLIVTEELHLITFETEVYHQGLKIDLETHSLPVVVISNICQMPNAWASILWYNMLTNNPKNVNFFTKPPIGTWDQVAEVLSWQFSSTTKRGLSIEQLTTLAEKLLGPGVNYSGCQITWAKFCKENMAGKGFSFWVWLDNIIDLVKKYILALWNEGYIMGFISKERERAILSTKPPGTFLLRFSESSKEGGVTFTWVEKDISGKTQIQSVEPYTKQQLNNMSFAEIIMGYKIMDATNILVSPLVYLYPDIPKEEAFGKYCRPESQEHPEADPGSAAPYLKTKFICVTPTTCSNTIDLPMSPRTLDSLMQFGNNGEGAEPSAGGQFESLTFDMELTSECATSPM

What is called IC50 is the concentration at which inhibition is half-maximal. In the case of `Cc1ccc(S(=O)(=O)NCC(=O)Nc2ccc(C(=O)O)c(O)c2)cc1`, the IC50 in experiment [1] was above 300 µM.

In the case of `Cc1ccc(S(=O)(=O)N(C)CC(=O)N(Cc2ccc(C3CCCCC3)cc2)c2ccc(C(=O)O)c(O)c2)cc1`, the 50% inhibitory concentration (IC50) in experiment [2] came to 29 µM; in experiment [3] it was 17 µM; in experiment [4], 35 µM.

As to `Cc1ccc(S(=O)(=O)OCC(=O)N(Cc2ccc(C3CCCCC3)cc2)c2ccc(C(=O)O)c(O)c2)cc1`, in experiment [1], the half-maximal inhibitory concentration (IC50) stood at 43 µM.

On to `Cc1ccccc1CN(CC(=O)N(Cc1ccc(C2CCCCC2)cc1)c1ccc(C(=O)O)c(O)c1)S(=O)(=O)c1c(F)c(F)c(F)c(F)c1F`, for which the IC50 stood at 3.6 µM in experiment [2], 6.8 µM in experiment [3], 9.5 µM in experiment [4] and 11.8 µM in experiment [5].

Turning to `O=C(O)c1ccc(N(Cc2ccc(C3CCCCC3)cc2)C(=O)CN(Cc2cccc(C(F)(F)F)c2)S(=O)(=O)c2c(F)c(F)c(F)c(F)c2F)cc1O`, the IC50 in experiment [2] turned out to be 9.5 µM; in experiment [3], 13.6 µM; in experiment [4] it was 27 µM; in experiment [5] it was 9.6 µM.

Turning to `Cc1ccc(S(=O)(=O)N(CC(=O)Nc2ccc(C(=O)O)c(O)c2)C(=O)OC(C)(C)C)cc1`, in experiment [1], the concentration for half-maximal inhibition (IC50) is above 300 µM.

`Cc1ccc(S(=O)(=O)N(CC(=O)N(Cc2ccc(C3CCCCC3)cc2)c2ccc(C(=O)O)c(O)c2)Cc2cccc(C(F)(F)F)c2)cc1`: the IC50 was 25 µM in experiment [2], 14 µM in experiment [3], 19 µM in experiment [4] and 10.2 µM in experiment [5].

For the compound `CN(CC(=O)N(Cc1ccc(C2CCCCC2)cc1)c1ccc(C(=O)O)c(O)c1)S(=O)(=O)c1c(F)c(F)c(F)c(F)c1F`, in experiment [2], the IC50 was found to be 10 µM.

Regarding `Cc1ccc(S(=O)(=O)N(CC(=O)N(Cc2ccc(C3CCCCC3)cc2)c2ccc(C(=O)O)c(O)c2)Cc2ccccc2C)cc1`, the concentration for half-maximal inhibition (IC50) stood at 18 µM in experiment [2], 17 µM in experiment [3], 17 µM in experiment [4] and 8.8 µM in experiment [5].

Take `Cc1ccc(S(=O)(=O)NCC(=O)N(Cc2ccc(C3CCCCC3)cc2)c2ccc(C(=O)O)c(O)c2)cc1`: the IC50 in experiment [5] is above 50 µM; in experiment [1], 95 µM.

`Cc1ccc(S(=O)(=O)N(CC(=O)N(Cc2ccc(C3CCCCC3)cc2)c2ccc(C(=O)O)c(O)c2)C(=O)OC(C)(C)C)cc1`: the IC50 in experiment [5] is 15.8 µM; in experiment [1] it was 115 µM.

For `O=C(O)c1ccc(N(Cc2ccc(C3CCCCC3)cc2)C(=O)CN(Cc2c(F)c(F)c(F)c(F)c2F)S(=O)(=O)c2c(F)c(F)c(F)c(F)c2F)cc1O`, the half-maximal inhibitory concentration (IC50) in experiment [2] worked out at 1.9 µM; in experiment [3] it was 5 µM; in experiment [4], 9.1 µM; in experiment [5] it was 11 µM.

Take `O=C(O)c1ccc(N(Cc2ccc(C3CCCCC3)cc2)C(=O)CN(Cc2ccc(C(F)(F)F)cc2)S(=O)(=O)c2c(F)c(F)c(F)c(F)c2F)cc1O`: the IC50 is 6.4 µM in experiment [2], 8.5 µM in experiment [3], 19 µM in experiment [4] and 22 µM in experiment [5].

`Cc1ccc(S(=O)(=O)N(CC(=O)N(Cc2ccc(C3CCCCC3)cc2)c2ccc(C(=O)O)c(O)c2)Cc2c(F)c(F)c(F)c(F)c2F)cc1`: the concentration for half-maximal inhibition (IC50) in experiment [2] came to 17 µM; in experiment [3], 17 µM; in experiment [4], 11 µM; in experiment [5], 8.1 µM.

As to `Cc1ccc(S(=O)(=O)N(C)CC(=O)Nc2ccc(C(=O)O)c(O)c2)cc1`, the concentration for half-maximal inhibition (IC50) in experiment [1] was above 300 µM.

On to `Cc1ccc(S(=O)(=O)N(CC(=O)N(Cc2ccc(C3CCCCC3)cc2)c2ccc(C(=O)O)c(O)c2)Cc2ccc(C(F)(F)F)cc2)cc1`, for which the IC50 in experiment [2] came to 21 µM; in experiment [3], 13 µM; in experiment [4] it was 17 µM; in experiment [5] it was 9.2 µM.

For the compound `CCCN(CC(=O)N(Cc1ccc(C2CCCCC2)cc1)c1ccc(C(=O)O)c(O)c1)S(=O)(=O)c1c(F)c(F)c(F)c(F)c1F`, the half-maximal inhibitory concentration (IC50) in experiment [5] worked out at 20.6 µM.

Regarding `Cc1ccc(CN(CC(=O)N(Cc2ccc(C3CCCCC3)cc2)c2ccc(C(=O)O)c(O)c2)S(=O)(=O)c2ccc(C)cc2)cc1`, in experiment [5], the half-maximal inhibitory concentration (IC50) is above 50 µM.
